Drawing on ChEMBL document CHEMBL1667740, “Phenolic glycosides with antimalarial activity from Grevillea "Poorinda Queen"” (J Nat Prod, 2011), this text covers IC50, SI and Activity for 6 molecules.

Series [1] relates to Plasmodium falciparum. In words: Antimalarial activity against chloroquine-sensitive Plasmodium falciparum D6 infected in human O positive red blood cells assessed as inhibition of [3H]-hypoxanthine uptake after 48 hrs. Format: functional, organism-based. The method in brief:
(§1)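 Synchronised ring-stage parasites (sorbitol selection) kept in RPMI-1640 with HEPES, glucose, hypoxanthine, gentamycin, 10% human plasma and 4% O+ RBCs under 5% O2/5% CO2/90% N2 at 37 °C. Assay at 2% hematocrit and 1% parasitemia in hypoxanthine-free medium. DMSO stocks of 20-25 mg/mL, ten 2-fold dilutions in triplicate, 48 h. [3H]-hypoxanthine (0.2 µCi) added at 24 h. IC50 taken against compound-free controls.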

Series [2] can be described thus: Selectivity index, ratio of IC50 for human HepG2 cells to IC50 for Plasmodium falciparum 3D7.
A further series relates to HEK293. In words: Cytotoxicity against human HEK293 cells after 72 hrs by alamar blue assay. Format: cell-based. The following applies: HEK293, 72 h. The method in brief: (§2)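 HEK-293 and HepG2 cells grown in RPMI 1640 with 10% FBS and L-glutamine at 37 °C. Seeded at 5 × 10^3 cells/well and left 24 h before drug addition. Compounds tested from 312 to 0.6 µg/mL, artesunate and chloroquine from 120 µM to 60 nM, in triplicate for 72 h. DMSO vehicle and cell-free background wells as controls. 10% Alamar Blue added for 2 h, fluorescence read at ex 530/em 595 nm. IC50 from at least two independent experiments, mean ± SD.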
A general note: Alamar Blue is a resazurin reagent that responds to reducing activity.

A short description of series [3]: Selectivity index, ratio of IC50 for human HEK293 cells to IC50 for Plasmodium falciparum 3D7.
A further series relates to HepG2. Put plainly: Cytotoxicity against human HepG2 cells after 72 hrs by alamar blue assay. It counts as cell-based. The conditions noted are these: HepG2, 72 h. The procedure, abridged:
as §2

The test system of series [4] is Plasmodium berghei. Put plainly: Antimalarial activity against Plasmodium berghei infected in mouse assessed as reduction of parasite infection at 2 mg/kg, sc qd for 4 days relative to control. Format: functional. Also noted: scale not given: the % may be the effect or the level left. The conditions noted are these: route subcutaneous.
For series [5], the system named is Plasmodium berghei. In words: Antimalarial activity against Plasmodium berghei infected in mouse assessed as reduction of parasite infection at 1 mg/kg, sc qd for 4 days relative to control. It counts as functional. Also noted: scale not given: the % may be the effect or the level left. The conditions noted are these: route subcutaneous.
Series [6] has as its system Plasmodium falciparum. In words: Antimalarial activity against multidrug-resistant Plasmodium falciparum TM90-C2B infected in human O positive red blood cells assessed as inhibition of [3H]-hypoxanthine uptake after 48 hrs. It counts as functional, organism-based. The method in brief:
as §1

In series [7] the test system is Plasmodium falciparum. Put plainly: Antimalarial activity against chloroquine and pyrimethamine-resistant Plasmodium falciparum K1 infected in human O positive red blood cells assessed as inhibition of [3H]-hypoxanthine uptake after 48 hrs. Format: functional, organism-based. The method in brief: as §1
Series [8] relates to Plasmodium berghei. Put plainly: Antimalarial activity against Plasmodium berghei infected in mouse assessed as reduction of parasite infection at 32 mg/kg, sc qd for 4 days relative to control. It counts as functional. The conditions noted are these: route subcutaneous. Also noted: scale not given: the % may be the effect or the level left.
Series [9] concerns Plasmodium falciparum. In words: Antimalarial activity against chloroquine, pyrimethamine, and mefloquine-resistant Plasmodium falciparum Dd2 infected in human O positive red blood cells assessed as inhibition of [3H]-hypoxanthine uptake after 48 hrs. It counts as functional, organism-based. The procedure, abridged: as §1
Series [10] relates to Plasmodium falciparum. In words: Antimalarial activity against chloroquine-sensitive Plasmodium falciparum 3D7 infected in human O positive red blood cells assessed as inhibition of [3H]-hypoxanthine uptake after 48 hrs. Format: functional, organism-based. The method in brief:
as §1

In a further series the test system is Mus musculus. Put plainly: Toxicity in mouse assessed as physical stress at 32 mg/kg, sc qd for 4 days. Format: organism-based. The arrangement: dose 32 mg/kg, route subcutaneous. The following applies: in vivo, 96 h. The method in brief:
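Tolerability in healthy mice: subcutaneous dosing for 4 days. Mice watched for physical stress, namely ruffled coat, extreme pallor, weight loss, shaking and reduced mobility.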

For series [11], the system named is Plasmodium falciparum. In words: Antimalarial activity against multidrug-resistant Plasmodium falciparum TM93-C1088 infected in human O positive red blood cells assessed as inhibition of [3H]-hypoxanthine uptake after 48 hrs. It counts as functional, organism-based. The method in brief:
as §1

The subject of series [12] is Plasmodium berghei. In words: Antimalarial activity against Plasmodium berghei infected in mouse assessed as reduction of parasite infection at 32 mg/kg, sc bid for 4 days relative to control. Format: functional. The arrangement: scale not given: the % may be the effect or the level left. The following applies: route subcutaneous. The procedure, abridged: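 Peters 4-day suppressive test in female mice (n = 6) inoculated intraperitoneally with 20 × 10^6 P. berghei ANKA-infected erythrocytes. Test articles dissolved in Tween 80/ethanol (7:3, v/v), diluted 10-fold in distilled water, and given subcutaneously from D0 (about 2 and 6 h post-inoculation) over 4 days. Chloroquine prepared in water. Giemsa-stained thin smears on D+1 to D+4. Microscopic % infected erythrocytes, suppression at D+4 versus vehicle control.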

For the molecule `C[C@H]1O[C@H](OC[C@H]2O[C@@H](Oc3cc(O)c4c(=O)c(O)c(-c5ccc(O)c(O)c5)oc4c3)[C@H](O)[C@@H](O)[C@H]2O)[C@@H](O)[C@@H](O)[C@@H]1O` (stereo in doubt), the IC50 with Plasmodium falciparum [1] was > 500 µM.
For the molecule `C[C@H]1[C@H](OC(=O)CCC(=O)O)O[C@@H]2O[C@@]3(C)CC[C@H]4[C@H](C)CC[C@@H]1[C@@]24OO3` [ARTESUNATE], the SI in series [2] was found to be 374; in [3], 150. In addition, the IC50 was determined as 2.9 µM with HEK293 and 12.7 µM in the series on HepG2.
As to `CCN(CC)CCCC(C)Nc1ccnc2cc(Cl)ccc12` (stereo not given) [CHLOROQUINE], the SI in [2] is 415; in [3], 600. The Activity in the series on Plasmodium berghei [4] came to 97%; with Plasmodium berghei [5], 58%. Besides, the IC50 in the series on HEK293 is 12 µM; with HepG2, 8.3 µM.
Turning to `O=C1C=CC(O)(/C=C/C(=O)OC[C@H]2O[C@@H](Oc3ccc(O)cc3)[C@H](O)[C@@H](O)[C@@H]2O)C=C1` [ROBUSTASIDE D], the values for the SI in series [2] and in series [3] were 37 and 33, respectively. In addition, the IC50 with Plasmodium falciparum [6] is 5.3 µM; in the series on HEK293, 195 µM; with Plasmodium falciparum [7], 3 µM; in the series on Plasmodium falciparum [1], 5.1 µM; in the series with Plasmodium falciparum [9], 3 µM; with Plasmodium falciparum [10] it was 5.5 µM. The IC50 in the series on Plasmodium falciparum [11] was found to be 4.1 µM; in the series with HepG2, 221 µM. Also, the Activity is 21% with Plasmodium berghei [8], “Non-toxic” with Mus musculus and 95% with Plasmodium berghei [12].
Turning to `O=C(/C=C/C1(O)C=CC(O)CC1=O)OC[C@H]1O[C@@H](Oc2ccc(O)cc2)[C@H](O)[C@@H](O)[C@@H]1O` (stereo not given in full) [ROBUSTASIDE E], the SI in [2] and in series [3] was > 10 in each case. For the same molecule, the IC50 in the series on Plasmodium falciparum [6] was 36.2 µM; in the series on HEK293, > 690 µM; with Plasmodium falciparum [7], 29.4 µM; in the series with Plasmodium falciparum [1] it was 55.5 µM; in the series on Plasmodium falciparum [9] it was 55.5 µM; with Plasmodium falciparum [10], 77.4 µM. The IC50 in the series on Plasmodium falciparum [11] was 25.3 µM; with HepG2 it was > 690 µM.
In the case of `COc1ccc(O)c(/C=C\C(=O)OC[C@H]2O[C@@H](Oc3ccc(O)cc3)[C@H](OC(=O)/C=C\c3cc(OC)ccc3O)[C@@H](O)[C@@H]2O)c1` [ROBUSTASIDE F], the IC50 in the series with Plasmodium falciparum [1] was 14.7 µM.

One may read the IC50 as the point on the concentration scale where inhibition reaches its midpoint.
